Legend:
MS2 coat protein [1] = assay: apparent Kd, MS2 coat protein; higher = weaker binding; RNA-MaP array; theophylline 2 mM where present; details: designed as: OFF switch for theophylline
Summary of the method: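 The titrant was SNAP-549-labelled MS2 coat protein, run from 0.7 or 1.5 nM in doubling steps to 3 µM. It was applied to designs transcribed by stalled E. coli RNA polymerase on Illumina sequencing-chip clusters, without ligand first and then with constant ligand, in 100 mM Tris-HCl pH 7.5, 80 mM KCl, 4 mM MgCl2, BSA, DTT, yeast tRNA and Tween-20. The apparent Kd is the median of filtered per-cluster binding-curve fits, with green signal normalised to red-channel RNA signal and control-cluster median Fmax.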

MS2 coat protein [2] = assay: apparent Kd, MS2 coat protein; higher = weaker binding; RNA-MaP array
Summary of the method: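 Incubations were done at room temperature with fluorescently labeled MS2 coat protein at 1.5 nM to 3 μM and designed RNAs transcribed on an Illumina sequencing chip from sequenced DNA templates, with or without input ligand. Apparent Kd is the median of binding curves fitted for each cluster. Designs with fewer than 10 measured clusters were excluded.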

[3] = designed as: OFF switch for flavin mononucleotide, no ligand
[4] = ligand present: flavin mononucleotide, designed as: OFF switch for flavin mononucleotide
[5] = designed as: OFF switch for theophylline, no ligand
[6] = ligand present: theophylline, designed as: OFF switch for theophylline
[7] = designed as: ON switch for flavin mononucleotide, no ligand
[8] = ligand present: flavin mononucleotide, designed as: ON switch for flavin mononucleotide
[9] = designed as: ON switch for theophylline, no ligand
[10] = ligand present: theophylline, designed as: ON switch for theophylline

| Sequence | apparent Kd (MS2 coat protein [2]; [3]) [nM] | apparent Kd (MS2 coat protein [2]; [4]) [nM] | further results |
| --- | --- | --- | --- |
| AGCGACAUGCAUGAUACCAGCUACAUGAGGAUCACCCAUGUACGUCAGUAAUGACUGUGUAGCCCUUGGCAGCAUAGAGCAUGUC |  |  | apparent Kd (MS2 coat protein [1]; no ligand): 18.3 nM; apparent Kd (MS2 coat protein [1]; ligand present: theophylline): 48.6 nM |
| UAUAUAUAAAUUGAUACCAGCGAGAAAACAUGAGGAUCACCCAUGUUCGCCCAUGUUAAGCGCCCUUGGCAGCAAUAUUAUUAUU |  |  | apparent Kd (MS2 coat protein [1]; no ligand): 24.5 nM; apparent Kd (MS2 coat protein [1]; ligand present: theophylline): 73 nM |
| AUCGCAGAUGUAAGGAUAUUAGUGUAGCAACGGUCAAAGAAGGAACAUGAGGAUCACCCAUGUGGUAGAUAAAU | 19 | 15.2 |  |
| UUAUAUUCUCAAUCGCCAUGUGCUUUAGAUACCAGUCUGAUAAAUGACCCUUGGCAGCUAGAGACAUGAGGAUCACCCAUGUCUU |  |  | apparent Kd (MS2 coat protein [2]; [5]): 10.6 nM; apparent Kd (MS2 coat protein [2]; [6]): 29.8 nM |
| AUAGUGCGGCUGAAGGAUAUGGAACCCGCGACAUGAGGAUCACCCAUGUACUUAAGCGACAUUUGCCAGAAGGUCAAGCAUUCCAU |  |  | apparent Kd (MS2 coat protein [2]; [7]): 13.3 nM; apparent Kd (MS2 coat protein [2]; [8]): 11.2 nM |
| AUUAACUGGUAAGAUACCAGAGUCGGGAUCUACAUGAGGAUCACCCAUGUUCUAAAGUCGCUCCCUUGGCAGCUUCAAUGAGUCG |  |  | apparent Kd (MS2 coat protein [2]; [9]): 35.3 nM; apparent Kd (MS2 coat protein [2]; [10]): 36 nM |
| AUGGAACAUGAGGAUCACCCAUGUUAGGAUAUCGGCGAAGGGAGUUUUAUACUCACUGCGAGAAGGAACGUGAC | 25.2 | 18.7 |  |
| GUAACUCAGGUCAGGAUAUUCGAGUAAGGGAAAACGAAGAAGGGACAUGAGGAUCACCCAUGUAACACGACUAU | 18.1 | 86.3 |  |
| AAUGUACAUGAGGAUCACCCAUGUCGUCUACUUAGAGGAUAUGAUUGGUUACCCAGCUGAUCAGAAGGCUACCGUC |  |  | apparent Kd (MS2 coat protein [2]; [7]): 14.1 nM; apparent Kd (MS2 coat protein [2]; [8]): 11.9 nM |
| CAUACGCCGCAGAAGGAAGGACAGACAUGAGGAUCACCCAUGUACACCGGUUUAUUGGGUGCACCUUAGGAUAUGCAAAAGAAC |  |  | apparent Kd (MS2 coat protein [2]; [7]): 268 nM; apparent Kd (MS2 coat protein [2]; [8]): 132 nM |
| GCAUUAGGGUAAGGAUAUUGAAUUAAACAUGGCAAAGUAAUUUUUGACAUGAGGAUCACCCAUGUCAAGAAGGUACUCAUUCAU | 6.08 | 5.74 |  |
| UCAAGGUCAGGAUAUUUAUACAGUCGAUUACGAGGAUGUCGAAAGAAGGGACAUGAGGAUCACCCAUGUGGUAC | 43 | 57.7 |  |
| GAAACAUUCCCGAGUUUCUACAUGAGGAUCACCCAUGUCCCAUAGGAUAUCUCUACCAGCCGCCGAGAGAAGGAUGUAGUCACU |  |  | apparent Kd (MS2 coat protein [2]; [7]): 185 nM; apparent Kd (MS2 coat protein [2]; [8]): 148 nM |
| GAACCGUUUGAGAAGGUACACAUUCAGGUCGGUACUGGACAUGAGGAUCACCCAUGUGCCGGUGGUAAGGAUAUCAGAUGAGCU | 10.5 | 10.4 |  |
| AAACAAGUAGGAUAUACAUGAGGAUCACCCAUGUAUUGUGAGGAUAGUACUGUACCAUGUAGAAGGACUCCGGA | 10.7 | 9.12 |  |
| CGCAAGAUCUUAGGAUAUCUGUGAGCCAAGACUAGAGAAGGAAGGAGGCUGUGCAACAUGAGGAUCACCCAUGUAUCCCGUGCA | 39.7 | 35.4 |  |
| GCACAACAUGAGGAUCACCCAUGUCGAGAUACCAGAACAUAUAUAUUCCCUUGGCAGCUCACACCUUUAAUGUAAAAUUCUUUGG |  |  | apparent Kd (MS2 coat protein [2]; [9]): 12.7 nM; apparent Kd (MS2 coat protein [2]; [10]): 14.5 nM |
| UACCCAUUAGAGAAGGUUGACGCCCUAGUUGUCAAAGGAUAUCUCCUCGAGGCUACACAUGAGGAUCACCCAUGUUCACAGGUC | 9.35 | 8.92 |  |
| UUUACGAACGUGGAAAUACAUGAGGAUCACCCAUGUCAAUUGUAGGAUAUCCGGCUCAAAGAAAUGGAGAAGGACAACGACUCC |  |  | apparent Kd (MS2 coat protein [2]; [7]): 13.4 nM; apparent Kd (MS2 coat protein [2]; [8]): 12.7 nM |
| ACCGAGGCAAUGGAUACCAGUGCGCCACAAUCGUGCUUCAACAUGAGGAUCACCCAUGUGCACCCUUGGCAGCCAACGGGCUCAU |  |  | apparent Kd (MS2 coat protein [2]; [5]): 21.9 nM; apparent Kd (MS2 coat protein [2]; [6]): 19.9 nM |
| AGUGGGUAUGGGCAGGAUAUACGUCGGGCGACAUGAGGAUCACCCAUGUUGGGCGGUGAAGUUGAGUAGAAGGGCCUCCGCCCGAA |  |  | apparent Kd (MS2 coat protein [2]; [7]): 54.6 nM; apparent Kd (MS2 coat protein [2]; [8]): 12.1 nM |
| UAGGUUAGGUAGAAGGGCAAGUAAUUCCACAUGAGGAUCACCCAUGUUCCUGUUUGGGAGGCUGUGCAGGAUAUACGAAAAUAA | 117 | 153 |  |
| AAGACGGUUCAGAAGGUCUCUAAGCAGGUUACAGAAGGAUAUGAUGCGGACACAUGAGGAUCACCCAUGUUCUAGGGUACCCUA |  |  | apparent Kd (MS2 coat protein [2]; [7]): 22.1 nM; apparent Kd (MS2 coat protein [2]; [8]): 19 nM |
| GCUAUGAACGUAGGAUAUGAAGCCUGGCUUGGUUCAGAAGGACGUGAGUAAGUGAGGUCCUGACAUGAGGAUCACCCAUGUACA | 23.9 | 31.7 |  |
| AUUUCAAACAUGAGGAUCACCCAUGUCAAGUUUGAGCAACUAAGAAGGUCAGAUCCAUAAGCACUGAAGGAUAUUAAGAGGUAC | 31.8 | 22 |  |
| GGAAUGUCGUAGGAUAUAUGAUCUGUAAGGUAGAUAGAAGGACGAACAUGAGGAUCACCCAUGUGGAGGAUGUU | 15.5 | 27.5 |  |

Source: the EternaBench riboswitch data
